Measurements reported in ChEMBL document CHEMBL3244405, “Imidazo[4,5-f]quinolines. 4. Synthesis and anthelmintic activity of a series of imidazo[4,5-f]quinolin-9-ols” (J Med Chem, 1978).
Activity calls are given as the source filed them. The rule behind the calls is not given here.

Assays:
Rodentolepis nana [1] = test: Anthelmintic activity against Hymenolepis nana infected in mouse assessed as reduction in worm burden at 300 mg/kg bid for 5 days relative to control; assay type: functional; parameters: scale not given: the % may be the effect or the level left
Procedure, shortened: (§1)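 Mice carried the tapeworm *H. nana* and were dosed at 300, 100, 50, 25, 10, 5 or 2.5 mg/kg. Activity was read as percent reduction in worm burden, and significance was tested by Mann-Whitney U test. The rest of the procedure follows an earlier publication.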

Rodentolepis nana [2] = test: Anthelmintic activity against Hymenolepis nana infected in mouse assessed as reduction in worm burden at 25 mg/kg bid for 5 days relative to control; assay type: functional; procedure, shortened: as §1
Rodentolepis nana [3] = test: Anthelmintic activity against Hymenolepis nana infected in mouse assessed as reduction in worm burden at 50 mg/kg bid for 5 days relative to control; assay type: functional; parameters: scale not given: the % may be the effect or the level left; procedure, shortened: as §1
Rodentolepis nana [4] = test: Anthelmintic activity against Hymenolepis nana infected in mouse assessed as reduction in worm burden at 100 mg/kg bid for 5 days relative to control; assay type: functional; parameters: scale not given: the % may be the effect or the level left; procedure, shortened: as §1
Rodentolepis nana [5] = test: Anthelmintic activity against Hymenolepis nana infected in mouse assessed as reduction in worm burden at 10 mg/kg bid for 5 days relative to control; assay type: functional; procedure, shortened: as §1
Mus musculus = test: Toxicity in mouse infected with Hymenolepis nana at 300 mg/kg bid for 5 days; assay type: organism-based; parameters: dose 300 mg/kg; conditions: in vivo, 120 h
Canis familiaris [6] = test: Toxicity in beagle dog assessed as untoward clinical signs at 50 to 150 mg/kg, po; assay type: organism-based, Canis lupus familiaris; parameters: dose 50-150 mg/kg, route oral; conditions: in vivo
Procedure, shortened: (§2)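 Beagles infected with *T. pisiformis*, aged from puppies to 2–3 years, received single oral doses of 50–150 mg/kg body weight. Readouts were worm clearance plus observation for emesis and other untoward clinical signs.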

Moniezia = test: Anthelmintic activity against Moniezia species infected in sheep assessed as complete parasite clearance at 50 mg/kg for 3 days administered as drench solution; assay type: functional, organism-based; parameters: dose 50 mg/kg
Procedure, shortened: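 Sheep were naturally infected. Drug was mixed with water and sonified to a creamy consistency, then given as a drench. Animals were sacrificed 3 days after dosing and the intestines were examined for worms.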

Rodentolepis nana [7] = test: Anthelmintic activity against Hymenolepis nana infected in mouse assessed as reduction in worm burden at 5 mg/kg bid for 5 days relative to control; assay type: functional; parameters: scale not given: the % may be the effect or the level left; procedure, shortened: as §1
Syphacia obvelata [8] = test: Anthelmintic activity against Syphacia obvelata infected in mouse assessed as reduction in worm burden at 10 mg/kg bid for 5 days relative to control; assay type: functional; parameters: scale not given: the % may be the effect or the level left
Taenia pisiformis = test: Anthelmintic activity against Taenia pisiformis infected in beagle dog assessed as complete parasite clearance at 50 to 150 mg/kg, po after 10 days; assay type: functional, organism-based; procedure, shortened: as §2
Taenia crassiceps = test: Anthelmintic activity against Taenia crassiceps infected in beagle dog assessed as complete parasite clearance at 100 mg/kg after 9 days; assay type: functional, organism-based; parameters: dose 100 mg/kg
Procedure, shortened: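 Dogs received a recently isolated *T. crassiceps* strain as 40 cysts per dog, taken from mice and given perorally in gelatin capsules to young beagles. On day 37, drug was given in gelatin capsules, three dogs per test. Dogs were sacrificed 9 days after treatment, and intestinal scolices were counted as worms recovered at necropsy.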

Syphacia obvelata [9] = test: Anthelmintic activity against Syphacia obvelata infected in mouse assessed as complete parasite clearance at 50 mg/kg bid for 5 days; assay type: functional, organism-based; parameters: dose 50 mg/kg
Canis familiaris [10] = test: Toxicity in beagle dog assessed as emesis at 50 to 150 mg/kg, po; assay type: organism-based, Canis lupus familiaris; parameters: dose 50-150 mg/kg, route oral; conditions: in vivo; procedure, shortened: as §2
Rodentolepis nana [11] = test: Anthelmintic activity against Hymenolepis nana infected in mouse assessed as reduction in worm burden at 2.5 mg/kg bid for 5 days relative to control; assay type: functional; parameters: scale not given: the % may be the effect or the level left; procedure, shortened: as §1

## Oc1c2c(nc3ccc4nc(-c5ccccc5)[nH]c4c13)CCC2
Rodentolepis nana [1]
  Activity: 100%
Rodentolepis nana [2]
  Activity: inactive
Rodentolepis nana [3]
  Activity: 41%
Rodentolepis nana [4]
  Activity: 100%

## Cc1cc(O)c2c(ccc3nc(-c4ccccc4Cl)[nH]c32)n1
Rodentolepis nana [1]
  Activity: 100%
Rodentolepis nana [2]
  Activity: inactive
Rodentolepis nana [3]
  Activity: 75%
Rodentolepis nana [4]
  Activity: 100%

## Cc1nc2ccc3nc(-c4ccccc4)[nH]c3c2c(O)c1C
Rodentolepis nana [1]
  Activity: 100%
Rodentolepis nana [2]
  Activity: inactive
Rodentolepis nana [3]
  Activity: 94%
Rodentolepis nana [4]
  Activity: 100%

## Cc1ccc(-c2nc3ccc4nc(C)cc(O)c4c3[nH]2)cc1
Rodentolepis nana [1]
  Activity: 70%
Rodentolepis nana [4]
  Activity: inactive

## Oc1cc(-c2ccccc2)nc2ccc3nc(-c4ccccc4)[nH]c3c12
Rodentolepis nana [1]
  Activity: 100%
Rodentolepis nana [2]
  Activity: inactive
Rodentolepis nana [3]
  Activity: 82%
Rodentolepis nana [4]
  Activity: 100%

## CCCCCCOc1ccc(C(=N)N(CCCC)CCCC)c2ccccc12 [BUNAMIDINE]
Rodentolepis nana [2]
  Activity: 30%
Rodentolepis nana [3]
  Activity: 59%
Rodentolepis nana [5]
  Activity: inactive
Rodentolepis nana [4]
  Activity: 100%
Mus musculus
  Activity: Toxic

## Cc1cc(O)c2c(ccc3nc(-c4ccccc4)[nH]c32)n1
Rodentolepis nana [1]
  Activity: 100%
Rodentolepis nana [2]
  Activity: 77%
Rodentolepis nana [3]
  Activity: 94%
Rodentolepis nana [5]
  Activity: inactive
Rodentolepis nana [4]
  Activity: 93%

## Cc1cc(O)c2c(ccc3nc(-c4ccco4)[nH]c32)n1 [FURODAZOLE]
Rodentolepis nana [1]
  Activity: 100%
Rodentolepis nana [2]
  Activity: 100%
Canis familiaris [6]
  Activity: Toxic
Moniezia
  Activity: Active
Rodentolepis nana [7]
  Activity: 57%
Rodentolepis nana [3]
  Activity: 100%
Syphacia obvelata [8]
  Activity: 68%
Taenia pisiformis
  Activity: Active
Rodentolepis nana [5]
  Activity: 75%
Taenia crassiceps
  Activity: Active
Syphacia obvelata [9]
  Activity: Active
Rodentolepis nana [4]
  Activity: 100%
Canis familiaris [10]
  Activity: Toxic
Rodentolepis nana [11]
  Activity: 35%
